Bioassay records as filed in PubChem.
Calpain2 inh = calpain II (pig) inhibition. purified calpain II, fluorogenic peptide substrate, 30 min. inhibition, % at 16 µM. hit rate 0.37% among 220,000;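 active = inhibition above about 50%, limit read from the data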
Runt-CBFb FRET = inhibitors of human RUNX1 Runt domain binding to CBFb. Q01196+Q13951. Cerulean-Runt/Venus-CBFb FRET ratio 530/480, 1 h. inhibition, % at 20 µM. hit rate 0.46% among 220,000. AID 1496;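 active = inhibition over about 50% at 20 µM in the single-dose screen, limit read from the data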;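 also: 0% = DMSO wells and 100% = excess unlabeled CBFb competitor control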
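Reagent – Venus-CBFb binding partner, 100 nM · Assay system – Cerulean-tagged RUNX1 Runt domain (FRET donor) fusion protein · Input – 100 nM per protein · Incubation – two 1 h room-temperature incubations shielded from light · Measured by – FRET fluorescence · Medium – Tris buffer pH 7.5 with salts and BSA · Benchmarks – unlabeled CBFb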
RanGTP-Imp inh = disruptors of Ran-importin-beta complex formation – biochemical, FRET, CFP-Ran, YFP-importin-beta, homogeneous, primary screen; hit rate 1.1% among 300,000; cell-free CFP-Ran/YFP-importin-beta FRET ratio; inhibition, % (test concentration not listed);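 active = more than half of the replicate wells show a fall in the fluorescence ratio signal beyond about 16%, limit read from the data, passing the limit was not always enough; inconclusive = exactly half of the replicate wells pass the set limit; inactive = fewer than half of replicates pass the limit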;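 also: 0% = DMSO wells and 100% = Ran loaded with GDP instead of GTP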
FAS TE block = FAS thioesterase (human) inhibition; P49327; hit rate 0.67% among 360,000; inhibition, % at 15 µM; recombinant FAS-TE, OMFH fluorogenic substrate, fluorescence endpoint;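 active = compounds whose normalised, plate-corrected inhibition of enzyme fluorescence in the single-dose primary screen is 50% or more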;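 also: 0% = DMSO with enzyme and 100% = substrate without enzyme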
Runt-SMMHC FRET = blocks binding of human RUNX1 Runt domain to CBFb-SMMHC; Q01196+Q13951; Cerulean-Runt/Venus-CBFb-SMMHC FRET ratio 530/480, 1 h; inhibition, % at 20 µM; hit rate 0.74% among 220,000; AID 1434;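 active = mean inhibition across duplicate retests at 20 µM reaching about 50%, limit read from the data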;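 also: 0% = DMSO wells and 100% = wells with excess untagged CBFb-SMMHC; inhibitors lower the FRET ratio by blocking Runt binding to CBFb-SMMHC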
Numbers without * were called inactive. Rows were chosen to be rich in hits. Some 2.1% of all compounds tested hit in one or more screens of this group.

For Nc1c(C(=O)NCC2CCCO2)c2nc3ccccc3nc2n1-c1ccccc1 (centres undefined) the results were Calpain2 inh inactive, Runt-CBFb FRET 82.8*, RanGTP-Imp inh 77.6*, FAS TE block -0.9 and Runt-SMMHC FRET -19.8.
For CCCCCCc1cc2cc(C(=O)OCC)c(=O)oc2cc1O the results were Calpain2 inh -332.1, Runt-CBFb FRET 9.5, RanGTP-Imp inh 189.5*, FAS TE block -24.7 and Runt-SMMHC FRET 83.7*.
For CC(C)COc1ccc(C(=O)N/C(=C\c2cccc([N+](=O)[O-])c2)C(=O)OC(C)C)cc1 the results were Calpain2 inh 4.4, Runt-CBFb FRET -0.6, RanGTP-Imp inh -0.2, FAS TE block 47.8 and Runt-SMMHC FRET -1.9.
O=C(NCCCNC(=O)C(F)(F)C(F)F)C(F)(F)C(F)F was read as Calpain2 inh 6.7, Runt-CBFb FRET -1.4, RanGTP-Imp inh 28.6*, FAS TE block -3.6 and Runt-SMMHC FRET 3.3.
`COc1ccc(C(=O)N=c2c(C#N)cc3c(=O)n4cccc(C)c4nc3n2Cc2ccco2)cc1` gave Calpain2 inh -311.9, Runt-CBFb FRET 69.9* and RanGTP-Imp inh 78.2*.
For CCCNc1nc2ccccc2c(=O)[nH]1 the results were Calpain2 inh -77.5, Runt-CBFb FRET -1.0, RanGTP-Imp inh -3.0, FAS TE block -10.3 and Runt-SMMHC FRET -1.0.
`CCOc1ccc(NS(=O)(=O)c2ccc(C(=O)NCC(c3ccco3)N3CCCC3)cc2)cc1` (centres undefined) gave FAS TE block -2.6.
CN1c2ccsc2C(O)=C(C(=O)Nc2ccccc2)S1(=O)=O was read as Calpain2 inh -3.8, Runt-CBFb FRET 5.1, RanGTP-Imp inh -3.8, FAS TE block -3.7 and Runt-SMMHC FRET 24.3.
`CC(=O)c1ccc(/C=C/c2nc3ccccc3n2C)o1` gave Calpain2 inh -298.3, Runt-CBFb FRET 9.3, RanGTP-Imp inh -54.1, FAS TE block -6.6 and Runt-SMMHC FRET 81.0*.
Screening CCOc1ccccc1NC(=O)CSc1ccc([N+](=O)[O-])cc1 returned Calpain2 inh -5.2, Runt-CBFb FRET 0.1, RanGTP-Imp inh 0.5, FAS TE block 16.2 and Runt-SMMHC FRET 2.7.
COc1ccc2nc(SCC(=O)N3CCCCC3)c(C#N)cc2c1 was read as Calpain2 inh -46.7, Runt-CBFb FRET 0.5, RanGTP-Imp inh 2.9, FAS TE block 11.2 and Runt-SMMHC FRET -1.7.
COc1ccc2c(c1)[C@H]1[C@H](CO2)[C@H](c2ccccc2)[C@@]2(C)C(=O)N[C@H](C)C(=O)N12 was read as FAS TE block -8.5.
`Cc1ccc(OCc2n[nH]c(=S)n2C2CCCCC2)cc1` gave Calpain2 inh 60.6*, Runt-CBFb FRET 20.0, RanGTP-Imp inh 4.7, FAS TE block 5.4 and Runt-SMMHC FRET 4.8.
N#Cc1cc2c(=O)n3ccccc3nc2n(Cc2ccco2)c1=NC(=O)c1ccco1 was read as Calpain2 inh -73.3, Runt-CBFb FRET 3.5, RanGTP-Imp inh 55.7* and FAS TE block 3.6.
Screening O=C(COC(=O)c1ccc2ccccc2c1)NCc1ccccc1 returned FAS TE block -1.6.
Screening Cc1ccc(C(=O)NCCCNc2ccccc2[N+](=O)[O-])cc1 returned Calpain2 inh 50.5*, Runt-CBFb FRET -3.7, RanGTP-Imp inh -2.8, FAS TE block 25.3 and Runt-SMMHC FRET -1.3.
`COc1ccc2cc(S(=O)(=O)c3ccccc3)c(=O)oc2c1` gave Calpain2 inh -320.2, Runt-CBFb FRET 2.1, RanGTP-Imp inh 0.9, FAS TE block 3.2 and Runt-SMMHC FRET 1.5.
`N#Cc1cc(-c2ccccc2)nc(NN)n1` gave Calpain2 inh 10.0, Runt-CBFb FRET 0.9, RanGTP-Imp inh -1.4, FAS TE block -0.5 and Runt-SMMHC FRET 1.2.
CC(C)(C)c1ccc(NC(=O)C2=CN3CCS(=O)(=O)N=C3C=C2)cc1 was read as FAS TE block -8.6.
For CCCCCCc1cc2cc(C(=O)NC)c(=N)oc2cc1O the results were Runt-CBFb FRET 10.4, RanGTP-Imp inh 166.2*, FAS TE block -103.5 and Runt-SMMHC FRET 60.4*.
For COc1cc(OC)c2c(=O)c(OC)c(-c3ccc(OC)c(OC)c3)oc2c1 the results were Calpain2 inh -374.0, Runt-CBFb FRET 25.9, RanGTP-Imp inh 10.8, FAS TE block 6.8 and Runt-SMMHC FRET 61.0*.
